Laboratory results taken from ChEMBL document CHEMBL1131442 (J Med Chem, 1998).

Legend:
Cannabinoid receptor 1 [1] = biological target: T1, Cannabinoid receptor 1 (Rattus norvegicus, UniProt P20272); experiment: Binding affinity towards cannabinoid receptor 1 from rat forebrain membranes in the presence of phenylmethanesulfonylfluoride (PMSF) using 0.8 nM [3H]CP-55940 as radioligand; set-up: species or system Membrane
Cannabinoid receptor 2 = Cannabinoid receptor 2 (Mus musculus, UniProt P47936); experiment: Binding affinity towards Cannabinoid receptor 2 from mouse spleen membranes using 0.8 nM [3H]CP-55940 as radioligand; type: tissue-based
In short: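 Mouse spleen membranes, no PMSF pretreatment (amidase absent). Each well held ~30 μg membrane in TME (25 mM Tris-HCl, 5 mM MgCl2, 1 mM EDTA, pH 7.4) with 0.1% fatty acid-free BSA, 0.8 nM [3H]CP-55,940 and varied analogue concentrations, 1 h. Bound ligand was collected on GF/C filters and counted by scintillation.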

Cannabinoid receptor 1 [2] = biological target: T1, Cannabinoid receptor 1; experiment: Binding affinity towards cannabinoid receptor 1 from rat forebrain membranes in the absence of phenylmethanesulfonylfluoride (PMSF) using 0.8 nM [3H]CP-55940 as radioligand; set-up: species or system Membrane
In short: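 Rat forebrain membranes were used without PMSF treatment. Bound ligand was separated by filtration and counted by scintillation. IC50 from nonlinear regression was converted to Ki by Cheng–Prusoff.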

Rattus norvegicus [3] = organism: Rattus norvegicus; experiment: Effective concentration required for stimulation of [35S]GTP-gamma-S, binding in rat microsomal membranes; type: functional
In short: (§1)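 Rat brain membranes (cerebellum removed) were sucrose-gradient purified. Membrane (40–50 μg protein) was incubated 1 h at 30 °C in 10 mM Tris, 100 mM NaCl, 5 mM MgCl2, 0.1% BSA with GDP, [35S]GTPγS and eight analogue concentrations. Nonspecific binding was defined with 10 μM GTPγS, and buffer alone set the baseline. Bound label was collected on GF/B filters and counted. Two experiments were run, each point in […].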

Rattus norvegicus [4] = organism: Rattus norvegicus; experiment: Maximal stimulation of [35S]GTP-gamma-S, binding in rat microsomal membranes expressed as Emax; type: functional; in short: as §1
Rattus norvegicus [5] = organism: Rattus norvegicus; experiment: Effective concentration required for stimulation of [35S]GTP-gamma-S, binding in rat microsomal membranes expressed as log EC50; type: functional; in short: as §1

Chain of Cannabinoid receptor 2 (P47936 whole entry): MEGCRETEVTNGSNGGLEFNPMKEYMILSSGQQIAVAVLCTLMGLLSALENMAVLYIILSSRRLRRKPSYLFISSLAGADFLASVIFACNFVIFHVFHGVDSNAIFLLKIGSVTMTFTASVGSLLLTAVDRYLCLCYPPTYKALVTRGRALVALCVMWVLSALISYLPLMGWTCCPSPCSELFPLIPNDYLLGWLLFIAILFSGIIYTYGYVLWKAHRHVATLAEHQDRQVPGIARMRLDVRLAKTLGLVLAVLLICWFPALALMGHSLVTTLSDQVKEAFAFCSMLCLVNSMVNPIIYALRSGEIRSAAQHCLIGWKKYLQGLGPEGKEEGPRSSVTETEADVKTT
T1 sequence (P20272 whole entry): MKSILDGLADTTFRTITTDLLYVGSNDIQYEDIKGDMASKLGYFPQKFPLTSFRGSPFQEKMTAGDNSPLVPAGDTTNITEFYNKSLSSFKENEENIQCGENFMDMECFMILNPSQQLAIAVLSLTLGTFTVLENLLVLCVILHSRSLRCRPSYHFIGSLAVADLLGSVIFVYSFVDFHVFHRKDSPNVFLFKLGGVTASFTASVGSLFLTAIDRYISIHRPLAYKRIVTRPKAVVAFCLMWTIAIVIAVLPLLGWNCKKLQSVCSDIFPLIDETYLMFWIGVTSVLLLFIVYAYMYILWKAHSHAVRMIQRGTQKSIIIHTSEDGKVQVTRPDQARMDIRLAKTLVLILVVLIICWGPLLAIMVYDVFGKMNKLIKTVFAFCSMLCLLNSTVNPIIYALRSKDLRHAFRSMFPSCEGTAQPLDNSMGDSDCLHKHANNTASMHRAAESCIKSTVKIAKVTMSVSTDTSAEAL

Row | Compound | Ki (Cannabinoid receptor 1 [1]) [µM] | Ki (Cannabinoid receptor 2) [µM] | Ki (Cannabinoid receptor 1 [2]) [µM] | EC50 (Rattus norvegicus [3]) [µM] | Emax (Rattus norvegicus [4]) [%] | EC50 (Rattus norvegicus [5]) [µM]
1 | CCCCC/C=C\C/C=C\C/C=C\C/C=C\CCCC(=O)NC(C)(C)C | 0.0512 | 1.14 | 0.105 |  |  | 
2 | C#CCNC(=O)CCC/C=C\C/C=C\C/C=C\C/C=C\CCCCC | 0.0108 | 0.29 | 4.9 | 0.1 | 143 | 20000
3 | CCCCC/C=C\C/C=C\C/C=C\C/C=C\CCCC(=O)N[C@@H](C)CO |  | 8.22 |  |  |  | 
4 | CCCCC/C=C\C/C=C\CCCCCCCC(=O)N[C@H](C)CO | 21 | 21 | 21 |  |  | 
5 | CCCCCCCC/C=C\CCCCCCCC(=O)N[C@H](C)CO | 19 | 26 | 33 |  |  | 
6 | CCCCCCC(C)(C)c1ccc([C@@H]2C[C@H](O)CC[C@H]2CCCO)c(O)c1 [CP-55940] |  |  |  | 0.1 | 145 | 20000
7 | CCCCC/C=C\C/C=C\C/C=C\C/C=C\CCCC(=O)NCCCl | 0.00529 | 0.195 | 3.4 | 0.42 | 162 | 
8 | CCCCC/C=C\C/C=C\CCCCCCCC1=NCCO1 |  | 20 |  |  |  | 
9 | CCCCC/C=C\C/C=C\C/C=C\C/C=C\CCCC(=O)N[C@H](C)CC | 0.0736 | 1.33 | 0.143 |  |  | 
10 | CCCCC/C=C\C/C=C\C/C=C\C/C=C\CCCC(=O)NC(C)CC (stereo not drawn) | 0.0832 | 2.2 | 0.158 |  |  | 
11 | CCCCC/C=C\C/C=C\C/C=C\C/C=C\CCCC(=O)N[C@H](C)CO [METHANANDAMIDE] |  | 0.868 |  | 0.33 | 148 | 
12 | CCCCC/C=C\C/C=C\C/C=C\C/C=C\CCCC(=O)NCCF | 0.0267 | 0.908 | 4.64 |  |  | 
13 | CCCCCCCC/C=C\CCCCCCCC1=NCCO1 |  | 31 | 14 |  |  | 
14 | CCCCC/C=C\C/C=C\CCCCCCCC(=O)NCCO [LINOLEOYLETHANOLAMIDE] |  | 25 |  |  |  | 
15 | CCCCC/C=C\C/C=C\C/C=C\C/C=C\CCCC(=O)N[C@@H](C)CC | 0.287 | 3.2 |  |  |  | 
16 | CCCCCCCC/C=C\CCCCCCCC(=O)NCCO [OLEOYLETHANOLAMIDE] |  | 31 | 44 |  |  | 
17 | CCCCC/C=C\C/C=C\C/C=C\C/C=C\CCCC(=O)NCCCCl | 0.0256 | 0.193 | 0.387 |  |  | 
18 | CCCCC/C=C\C/C=C\C/C=C\C/C=C\CCCC(=O)NCC(F)(F)F | 0.0362 | 0.718 | 2.38 |  |  | 
19 | CCCCC/C=C\C/C=C\C/C=C\C/C=C\CCCCNC(=O)COC(C)=O |  | > 10 | 0.419 |  |  | 
20 | CCCCC/C=C\C/C=C\C/C=C\C/C=C\CCCC1=N[C@H](C)CO1 |  | 6800 | 0.679 |  |  | 
21 | C=CCNC(=O)CCC/C=C\C/C=C\C/C=C\C/C=C\CCCCC | 0.00991 | 0.226 | 2.98 |  |  | 
22 | CCCCC/C=C\C/C=C\C/C=C\C/C=C\CCCC(=O)NC[C@H](C)O | 0.0356 | 0.771 | 0.11 |  |  | 
23 | Cc1c(C(=O)c2cccc3ccccc23)c2cccc3c2n1[C@H](CN1CCOCC1)CO3 [WIN-552122] |  |  |  | 0.18 | 150 | 
24 | CCCCC/C=C\C/C=C\C/C=C\C/C=C\CCCC(=O)NCC(C)C | 0.0902 | 0.84 | 0.0981 |  |  | 
25 | CCCCC/C=C\C/C=C\C/C=C\C/C=C\CCCC(=O)NC[C@@H](C)O | 0.13 | 1.79 | 0.63 |  |  | 
